Experiments:
[1] = system: Saccharoyces cerevisiae; assay: Sensitivity to the DNA damaging agent camptothecin; format: cell-based; details: data not shown
[2] = biological target: T1, p300 (Homo sapiens, UniProt Q09472); assay: p300 HAT reaction-rate assay with H3n21 peptide; format: biochemical, mammalian
Summary of the method: (§1)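 Enzyme: 3.1 µg/ml (61 nM) Gcn5 or 15 µg/ml p300, with 15 µM H3n21 peptide. Enzyme and peptide pre-incubated with DMSO or test compound for 5 min at 30°C. Reactions started with 30 µM acetyl-CoA. Released CoA quantified every 2 min over the first 10 min. Rate derived by linear regression of product versus time. Compound capped at 100 µM. For p300, single-point assays were also run at 0.5–2 µM compound.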

[3] = system: C. albicans; assay: Cellular levels of H3K56ac; format: cell-based; details: data not shown
[4] = Solubility limit in HAT assays; format: physicochemical; details: not tested above 100 µM
[5] = biological target: T2, Rtt109-Vps75 (Saccharomyces cerevisiae, UniProt Q07794); assay: Rtt109-Vps75 HAT reaction-rate assay with H3n21 peptide, released CoA quantified; format: biochemical; details: for Vmax, acetyl-CoA titration: 50 nM Rtt109-Vps75, 15 µM H3n21
T2 sequence (Q07794 1-436): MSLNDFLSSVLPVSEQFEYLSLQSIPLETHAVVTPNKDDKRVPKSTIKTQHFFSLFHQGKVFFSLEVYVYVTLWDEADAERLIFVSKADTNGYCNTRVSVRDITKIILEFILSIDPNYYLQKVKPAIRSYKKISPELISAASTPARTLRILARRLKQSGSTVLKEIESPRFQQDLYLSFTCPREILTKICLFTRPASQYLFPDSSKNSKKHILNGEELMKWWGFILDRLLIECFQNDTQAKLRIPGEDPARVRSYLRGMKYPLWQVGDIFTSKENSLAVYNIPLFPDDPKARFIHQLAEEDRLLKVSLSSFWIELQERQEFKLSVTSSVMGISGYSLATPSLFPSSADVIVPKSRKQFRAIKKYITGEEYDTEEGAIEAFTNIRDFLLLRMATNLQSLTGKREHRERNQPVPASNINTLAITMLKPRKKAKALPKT
T2 sequence (P53853 1-264 partner): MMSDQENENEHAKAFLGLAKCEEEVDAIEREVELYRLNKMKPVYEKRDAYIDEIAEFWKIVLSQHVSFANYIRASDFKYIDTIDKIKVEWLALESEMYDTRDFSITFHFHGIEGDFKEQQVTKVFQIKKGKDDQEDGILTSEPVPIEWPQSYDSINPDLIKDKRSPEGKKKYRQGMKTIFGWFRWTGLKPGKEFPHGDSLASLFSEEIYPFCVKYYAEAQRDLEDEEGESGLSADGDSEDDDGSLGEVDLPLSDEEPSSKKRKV

[6] = biological target: T1, p300; assay: HAT-ELISA on; format: biochemical, mammalian; details: 500 nM compound, 15 µg/ml p300
[7] = system: Saccharoyces cerevisiae; assay: Cellular levels of H3K56ac; format: cell-based; details: data not shown
[8] = system: C. albicans; assay: Sensitivity to the DNA damaging agent camptothecin; format: cell-based; details: data not shown
[9] = biological target: T2, Rtt109-Vps75; assay: Dialysis and time-course tests of tight binding to Rtt109-Vps75; format: biochemical
[10] = biological target: T2, Rtt109-Vps75; assay: HAT-ELISA of H3K56 acetylation on; format: biochemical; details: 500 nM compound, 50 nM Rtt109, 50 nM Vps75, 30 min, 30°C
[11] = biological target: Rtt109/Asf1 (Saccharomyces cerevisiae, UniProt Q07794); assay: HAT-ELISA of H3K56 acetylation on; format: biochemical; details: 500 nM compound, 50 nM Rtt109, 400 nM Asf1N, 30 min, 30°C
Summary of the method: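 Reaction mix: 50 nM Rtt109, 400 nM Asf1N and […] (H3-H4)2 tetramers, pre-incubated 5 min with DMSO or 500 nM test compound. Started with 15 µM acetyl-CoA, with water as the no-substrate control, then incubated 30 min at 30°C. H3K56ac detected by ELISA with H3K56ac-specific rabbit antiserum. Signal normalised to DMSO plus acetyl-CoA.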

[12] = biological target: Gcn5 (Saccharomyces cerevisiae, UniProt Q03330); assay: Gcn5 HAT reaction-rate assay with H3n21 peptide; format: biochemical
Gcn5, sequence (Q03330 whole entry): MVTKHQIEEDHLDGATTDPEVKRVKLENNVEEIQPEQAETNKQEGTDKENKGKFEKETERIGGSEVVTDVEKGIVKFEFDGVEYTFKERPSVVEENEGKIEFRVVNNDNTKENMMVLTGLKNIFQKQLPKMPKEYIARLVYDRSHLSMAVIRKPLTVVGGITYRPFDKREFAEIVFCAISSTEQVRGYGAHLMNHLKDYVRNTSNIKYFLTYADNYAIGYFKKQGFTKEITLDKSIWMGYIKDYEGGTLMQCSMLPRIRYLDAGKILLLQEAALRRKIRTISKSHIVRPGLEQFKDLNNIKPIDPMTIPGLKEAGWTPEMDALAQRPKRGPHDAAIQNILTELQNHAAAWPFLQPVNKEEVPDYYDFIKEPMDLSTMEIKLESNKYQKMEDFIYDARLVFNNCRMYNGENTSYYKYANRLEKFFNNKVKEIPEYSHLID
Summary of the method: as §1

[13] = system: Rtt109; details: ref [14], [20]; cited from earlier work
[14] = biological target: T2, Rtt109-Vps75; assay: Single-point HAT reactions, CoA formed by the end of a 30-minute reaction; format: biochemical; details: data not shown

T1 sequence (Q09472 whole entry, species assumed): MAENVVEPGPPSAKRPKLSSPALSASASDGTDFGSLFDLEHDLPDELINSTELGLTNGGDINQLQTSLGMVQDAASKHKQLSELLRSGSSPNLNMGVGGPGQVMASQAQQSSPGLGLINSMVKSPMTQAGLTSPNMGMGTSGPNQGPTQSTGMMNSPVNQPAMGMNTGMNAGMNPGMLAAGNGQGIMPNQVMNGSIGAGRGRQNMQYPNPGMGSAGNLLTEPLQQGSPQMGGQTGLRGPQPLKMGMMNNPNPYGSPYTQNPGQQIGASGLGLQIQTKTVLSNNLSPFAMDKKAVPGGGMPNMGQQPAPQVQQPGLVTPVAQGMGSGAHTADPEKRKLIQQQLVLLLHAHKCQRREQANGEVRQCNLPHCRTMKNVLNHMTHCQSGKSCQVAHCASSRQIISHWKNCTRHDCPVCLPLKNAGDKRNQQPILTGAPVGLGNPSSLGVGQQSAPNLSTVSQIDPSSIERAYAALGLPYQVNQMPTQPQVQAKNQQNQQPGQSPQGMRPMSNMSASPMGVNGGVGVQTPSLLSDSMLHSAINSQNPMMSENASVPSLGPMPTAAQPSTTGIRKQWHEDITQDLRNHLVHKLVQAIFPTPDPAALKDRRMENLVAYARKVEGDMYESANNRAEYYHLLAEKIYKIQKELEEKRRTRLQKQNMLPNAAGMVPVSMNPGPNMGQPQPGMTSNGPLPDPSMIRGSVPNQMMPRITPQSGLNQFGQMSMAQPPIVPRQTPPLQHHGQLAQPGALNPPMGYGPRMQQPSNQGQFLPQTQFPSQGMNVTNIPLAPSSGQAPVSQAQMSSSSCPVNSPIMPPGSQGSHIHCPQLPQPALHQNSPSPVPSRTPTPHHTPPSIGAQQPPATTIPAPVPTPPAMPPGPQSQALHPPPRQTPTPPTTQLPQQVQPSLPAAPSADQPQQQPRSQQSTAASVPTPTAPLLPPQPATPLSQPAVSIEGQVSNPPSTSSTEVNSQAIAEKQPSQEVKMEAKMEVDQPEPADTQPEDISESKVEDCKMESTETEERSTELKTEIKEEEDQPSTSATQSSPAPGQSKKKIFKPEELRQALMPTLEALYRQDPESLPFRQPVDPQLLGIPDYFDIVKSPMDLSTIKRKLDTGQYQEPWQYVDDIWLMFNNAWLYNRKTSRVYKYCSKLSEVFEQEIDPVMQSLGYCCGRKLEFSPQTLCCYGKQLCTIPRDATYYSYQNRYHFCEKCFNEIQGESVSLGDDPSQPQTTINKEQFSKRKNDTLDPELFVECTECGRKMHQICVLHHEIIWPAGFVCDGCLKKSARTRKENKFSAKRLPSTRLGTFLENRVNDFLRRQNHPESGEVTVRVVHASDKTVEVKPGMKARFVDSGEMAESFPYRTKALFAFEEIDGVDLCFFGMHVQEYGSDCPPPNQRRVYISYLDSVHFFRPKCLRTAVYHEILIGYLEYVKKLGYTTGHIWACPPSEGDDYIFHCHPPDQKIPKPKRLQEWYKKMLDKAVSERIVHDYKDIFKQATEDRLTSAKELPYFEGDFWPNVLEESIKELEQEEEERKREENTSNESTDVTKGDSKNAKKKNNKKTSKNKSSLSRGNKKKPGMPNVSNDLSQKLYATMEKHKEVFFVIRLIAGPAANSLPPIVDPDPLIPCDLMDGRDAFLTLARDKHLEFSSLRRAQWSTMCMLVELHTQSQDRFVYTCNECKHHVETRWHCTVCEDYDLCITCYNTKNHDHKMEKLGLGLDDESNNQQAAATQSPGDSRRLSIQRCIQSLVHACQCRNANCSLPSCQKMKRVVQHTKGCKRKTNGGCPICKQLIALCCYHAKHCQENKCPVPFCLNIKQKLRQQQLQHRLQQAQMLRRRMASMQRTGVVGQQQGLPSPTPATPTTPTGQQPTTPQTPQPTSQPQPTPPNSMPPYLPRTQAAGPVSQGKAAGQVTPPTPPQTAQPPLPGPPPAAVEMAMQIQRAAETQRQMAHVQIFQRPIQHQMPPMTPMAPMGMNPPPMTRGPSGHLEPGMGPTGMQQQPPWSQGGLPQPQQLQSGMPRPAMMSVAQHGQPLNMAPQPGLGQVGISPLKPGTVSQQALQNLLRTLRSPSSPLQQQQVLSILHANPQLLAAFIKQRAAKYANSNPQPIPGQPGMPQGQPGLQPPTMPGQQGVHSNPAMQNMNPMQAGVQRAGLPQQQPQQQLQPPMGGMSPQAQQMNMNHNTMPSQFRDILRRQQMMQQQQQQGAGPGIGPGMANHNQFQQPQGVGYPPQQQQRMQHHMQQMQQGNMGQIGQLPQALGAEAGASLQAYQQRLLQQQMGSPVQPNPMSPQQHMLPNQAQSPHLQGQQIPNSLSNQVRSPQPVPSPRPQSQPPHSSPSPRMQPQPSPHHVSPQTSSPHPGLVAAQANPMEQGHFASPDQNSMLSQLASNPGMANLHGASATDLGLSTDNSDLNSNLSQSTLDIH

CCCC1(c2ccccc2)NC(=O)N(CC(=O)N(C)Cc2c(F)cccc2Cl)C1=O (stereo not shown) [compound 1, N-[(2-chloro-6-fluorophenyl)methyl]-2-(2,5-dioxo-4-phenyl-4-propylimidazolidin-1-yl)-N-methylacetamide]
effect on sensitivity to camptothecin [1]: have not observed that compound 1 is able to affect
inhibition of p300 in single point enzyme assay ([2]; 0.5 – 2 µM compound): without inhibiting p300
enzyme reaction rate remaining, p300 ([2]; compound up to 100 µM, 15 µg/ml p300): ≥ 80 % activity
inhibition of HAT activity of p300 ([2]; dose response up to 100 µM): did not significantly inhibit
effect on cellular levels of H3K56ac [3]: have not observed that compound 1 is able to affect
solubility in assay [4]: solubility limitations
preference for inhibition of Rtt109 over p300 and Gcn5 [5]: greater than two order of magnitude preference
Vmax, acetyl-CoA titration ([5]; 30 µM compound 1): 1.46 ± 0.08 nM/s
Vmax, acetyl-CoA titration ([5]; 60 µM compound 1): 0.68 ± 0.09 nM/s
inhibition of Rtt109-Vps75 in single point enzyme assay ([5]; 0.5 – 2 µM compound): inhibited Rtt109
inhibition of p300 HAT activity on (H3-H4)2 tetramers [6]: no inhibitory effect
effect on cellular levels of H3K56ac [7]: have not observed that compound 1 is able to affect
effect on sensitivity to camptothecin [8]: have not observed that compound 1 is able to affect
time course of inhibition ([9]; 1 µM Rtt109-Vps75 with 1.0 µM compound 1, incubated 0-60 minutes on ice): the degree of inhibition increased during the entire 60 minutes
mode of inhibition ([9]; from substrate titrations, dialysis and enzyme-concentration dependence): tight or perhaps irreversible inhibitor
inhibition of H3K56 acetylation by Rtt109-Vps75 [10]: inhibited acetylation
inhibition of H3K56 acetylation by Rtt109/Asf1 [11]: inhibited acetylation
enzyme reaction rate remaining, Gcn5 ([12]; compound up to 100 µM, 61 nM Gcn5): ≥ 80 % activity
inhibition of HAT activity of Gcn5 ([12]; dose response up to 100 µM): did not significantly inhibit

CC(=O)N[C@@H](CCCCNC(=O)CSCCNC(=O)CCNC(=O)[C@H](O)C(C)(C)COP(=O)(O)OP(=O)(O)OC[C@H]1O[C@@H](n2cnc3c(N)ncnc32)[C@H](O)[C@@H]1OP(=O)(O)O)C(N)=O [Lys-CoA]
effect on Rtt109 catalysis [13]: do not affect Rtt109 catalysis

CCC1(c2ccccc2)NC(=O)N(CC(=O)N(C)Cc2c(F)cccc2Cl)C1=O (stereo not shown) [SAR9]
effect on reaction rates, dose response ([5]; 100 nM – 1 µM compound, 50 nM Rtt109-Vps75): minimal inhibition even at the highest concentration tested
inhibition of acetylation by Rtt109-Vps75 in single-point HAT reactions [14]: not as potent as compound 1
